Legend:
[1] = biological target: T1, Solute carrier family 22 member 7 (Rattus norvegicus, UniProt Q5RLM2); test: (§1) TP_TRANSPORTER: uptake in Xenopus laevis oocytes; assay type: functional, cell-based; settings: oocyte
T1 sequence (Q5RLM2 whole entry): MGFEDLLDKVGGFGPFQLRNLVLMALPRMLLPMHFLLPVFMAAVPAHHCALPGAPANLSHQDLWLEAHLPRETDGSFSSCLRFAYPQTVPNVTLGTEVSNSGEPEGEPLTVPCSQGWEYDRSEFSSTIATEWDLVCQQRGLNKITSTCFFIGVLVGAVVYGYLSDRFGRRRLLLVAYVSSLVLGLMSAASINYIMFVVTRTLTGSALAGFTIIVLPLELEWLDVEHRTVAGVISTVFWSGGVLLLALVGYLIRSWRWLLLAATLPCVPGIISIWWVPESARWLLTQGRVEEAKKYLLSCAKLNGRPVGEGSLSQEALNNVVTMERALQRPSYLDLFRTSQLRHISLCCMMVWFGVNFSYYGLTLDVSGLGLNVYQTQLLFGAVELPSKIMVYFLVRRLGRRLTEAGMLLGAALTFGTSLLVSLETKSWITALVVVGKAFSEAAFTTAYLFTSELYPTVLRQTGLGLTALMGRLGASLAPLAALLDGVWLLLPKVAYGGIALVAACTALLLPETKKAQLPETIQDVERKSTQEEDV
Summary of the method: (§2)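 Oocytes were injected with 10 ng capped L5 cRNA or left as controls, then held 2–3 days at 18°C. Radiolabeled substrates ([14C]α-ketoglutarate 7 μM, [3H]PGE2 6 nM, [3H]methotrexate 1 μM, [14C]acetylsalicylate 20 μM, [14C]PAH 20 μM) were taken up for 1 h in ND96, pH 7.4, at room temperature. Mean±S.E.M., n=5–8.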

[2] = biological target: T1, Solute carrier family 22 member 7; test: TP_TRANSPORTER: inhibition of Salicylate uptake (salicylate: 1 uM, Rifampicin: 1000 uM) in Xenopus laevis oocytes; assay type: functional, cell-based; settings: oocyte
Summary of the method: (§3)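 Rat liver NLT/OAT2 (L5) cRNA (10 ng capped) was injected into defolliculated oocytes, which were kept 2–3 days at 18°C in gentamicin Barth's, pH 7.4. Uptake of 1 μM [14C]salicylate was measured in ND96 (pH 7.4) at room temperature, with or without inhibitor (1 mM; BSP 250 μM). Results are % of L5-mediated uptake without inhibitor, mean±S.E.M., n=5–8 oocytes.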

[3] = biological target: T1, Solute carrier family 22 member 7; test: TP_TRANSPORTER: inhibition of Salicylate uptake (salicylate: 1 uM, BSP: 250 uM) in Xenopus laevis oocytes; assay type: functional, cell-based; settings: oocyte; summary of the method: as §3
[4] = biological target: T1, Solute carrier family 22 member 7; test: TP_TRANSPORTER: inhibition of Salicylate uptake (salicylate: 1 uM, Enalapril: 1000 uM) in Xenopus laevis oocytes; assay type: functional, cell-based; settings: oocyte; summary of the method: as §3
[5] = biological target: T1, Solute carrier family 22 member 7; test: TP_TRANSPORTER: inhibition of Salicylate uptake (salicylate: 1 uM, ICG: 1000 uM) in Xenopus laevis oocytes; assay type: functional, cell-based; settings: oocyte; summary of the method: as §3
[6] = biological target: T1, Solute carrier family 22 member 7; test: TP_TRANSPORTER: inhibition of Salicylate uptake (salicylate: 1 uM, Cefoperazone: 1000 uM) in Xenopus laevis oocytes; assay type: functional, cell-based; settings: oocyte; summary of the method: as §3
[7] = substrate: O=C(O)CCC(=O)C(=O)O; test: as §1; assay type: functional, cell-based, Oocyte; summary of the method: as §2
[8] = substrate: O=C(O)c1ccccc1O; test: cells, lysate or membranes named

Molecule: Nc1ccc(C(=O)NCC(=O)O)cc1 [AMINOHIPPURIC ACID]
- Activity [1]: substrate [+]

Molecule: CO[C@H]1/C=C/O[C@@]2(C)Oc3c(C)c(O)c4c(O)c(c(/C=N/N5CCN(C)CC5)c(O)c4c3C2=O)NC(=O)/C(C)=C\C=C\[C@H](C)[C@H](O)[C@@H](C)[C@@H](O)[C@@H](C)[C@H](OC(C)=O)[C@@H]1C [RIFAMPIN]
- Activity [2]: inhibitor [(at a rough estimate) 15 % of control]

Molecule: CC(=O)Oc1ccccc1C(=O)O [ASPIRIN]
- Activity [1]: substrate [+]

Molecule: O=C1OC(c2ccc(O)c(S(=O)(=O)[O-])c2)(c2ccc(O)c(S(=O)(=O)[O-])c2)c2c(Br)c(Br)c(Br)c(Br)c21.[Na+].[Na+] [SULFOBROMOPHTHALEIN SODIUM]
- Activity [3]: inhibitor [(at a rough estimate) <5 % of control]

Molecule: CCOC(=O)[C@H](CCc1ccccc1)N[C@@H](C)C(=O)N1CCC[C@H]1C(=O)O
- Activity [4]: inhibitor [(at a rough estimate) 80 % of control]

Molecule: CC[N+](CC)(CC)CC [TETRYLAMMONIUM]
- Activity [1]: is not a substrate [-]

Molecule: CC1(C)C(/C=C/C=C/C=C/C=C2/N(CCCCS(=O)(=O)[O-])c3ccc4ccccc4c3C2(C)C)=[N+](CCCCS(=O)(=O)[O-])c2ccc3ccccc3c21.[Na+] [INDOCYANINE GREEN]
- Activity [5]: inhibitor [(at a rough estimate) 10 % of control]

Molecule: CCN1CCN(C(=O)N[C@@H](C(=O)N[C@@H]2C(=O)N3C(C(=O)O)=C(CSc4nnnn4C)CS[C@H]23)c2ccc(O)cc2)C(=O)C1=O [CEFOPERAZONE]
- Activity [6]: inhibitor [(at a rough estimate) 15 % of control]

Molecule: CN(Cc1cnc2nc(N)nc(N)c2n1)c1ccc(C(=O)N[C@@H](CCC(=O)O)C(=O)O)cc1 [METHOTREXATE]
- Activity [1]: substrate [+]

Molecule: CCCCC[C@H](O)/C=C/[C@H]1[C@H](O)CC(=O)[C@@H]1C/C=C\CCCC(=O)O [DINOPROSTONE]
- Activity [1]: substrate [+]

B1: Solute carrier family 22 member 7 (Rattus norvegicus) (protein)
chain: T1 sequence (Q5RLM2 whole entry)
- Km [7]: 17.8 µM
- Km [8]: 88.8 µM
